# Screening results: PubChem, Broad Institute
# Only some compounds are listed: those with a hit (about 2.1% of all), similar ones and a draw of the others.
# Cneo AK release: Cryptococcus neoformans lysis via adenylate kinase release; lysis activity, % at 15 µM; 0.2% of 360,000 active; C. neoformans lysis, adenylate kinase release luminescence, 4 h; normalised: neutral wells 0, clomiphene wells 100; AID 651654;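 active means mean lysis activity across replicates of at least 80%, whatever share of replicates individually reach that level; inactive means mean lysis activity below 80%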
#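 Schedule: static 4 h at 37 °C with compound, 1 h detection; system: C. neoformans cells; benchmarks: Clomiphene as positive control; buffer or medium: fresh YPD medium; measure: luminescence rise reflecting yeast cell lysis; measured by: luminescent adenylate kinase detection reagent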
# C2C12 statin: suppression of simvastatin myotoxicity; 0.78% of 330,000 active; rescue of ATP level, % at 7.49 µM; C2C12 myotubes + simvastatin, ATP luminescence, 48 h; scaled: DMSO 0, geranylgeraniol control 100; AID 602340;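 active means mean ATP rescue above about 67%, or every replicate alone reaching that limit, limit read from the data, passing the limit was not always enough; inconclusive means no clear call, values can overlap the other calls; inactive means mean under the limit and some replicate under it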;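 further: myotubes were challenged with 10 µM simvastatin during compound exposure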
# DENV2 CPE rescue: DENV2-induced cell death inhibition | DENV2-infected cells, cytopathic effect rescue, plate reader | 1.7% of 350,000 active | CPE inhibition, % at 9.99 µM; in the data active means CPE inhibition above about 20%, passing the limit was not always enough; inconclusive means no clear call, values can overlap the other calls; tested in BHK-21 cells
# XiGFP reactiv: reactivates the inactive X chromosome in mouse fibroblasts. XiGFP mouse fibroblasts, % GFP-positive cells imaging, 3 d; cells co-treated with 5-aza-dC sensitizer; scaled so ellipticine positive control = 100%. activation, % at 7.58 µM. 0.055% of 360,000 active;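 active means mean normalized replicate activation at least 10% and every replicate at or above 10%; inconclusive means only one of the two criteria met; inactive means mean below 10% and not all replicates reach 10%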
#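 assay system = SV40-immortalized XiGFP fibroblast cells, line 68-5-11 | buffer or medium = DMEM plus 5-aza-dC sensitizer | doses = single-point pinned compound dosing | times = 3-day compound exposure, then 15 min fixation at room temperature | benchmarks = positive control ellipticine, 6 µM final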
# Hits are given with their value; i = inactive; ? = inconclusive; nt = not tested or not shown; ! = a repeat was not active.
SMILES,Cneo AK release,C2C12 statin,DENV2 CPE rescue,XiGFP reactiv
CC(=O)[C@@]1(O)CC[C@H]2[C@@H]3CCC4=CC(=O)CC[C@]4(C)[C@H]3CC[C@@]21C,i,i,i,i
CC(C)NC(=O)N(C)C[C@@H]1Oc2ncc(C#Cc3ccncc3)cc2C(=O)N([C@H](C)CO)C[C@@H]1C,i,i,i,i
Cc1ccc(S(=O)(=O)Nc2ccc3c(c2)CC(=O)N([C@@H](C)CO)C[C@H](C)[C@H](CN(C)Cc2ccc(Cl)c(Cl)c2)O3)cc1,i,i,i,i
C[C@H]1CN([C@@H](C)CO)S(=O)(=O)c2ccc(-c3ccc(F)cc3)cc2O[C@@H]1CN(C)S(C)(=O)=O,i,i,i,i
C[C@@H]1CN([C@@H](C)CO)S(=O)(=O)c2ccc(C#CC3CC3)cc2O[C@H]1CN(C)Cc1ccc(F)cc1,i,i,i,18
C[C@@H]1CN([C@@H](C)CO)C(=O)c2cc(NS(=O)(=O)c3cn(C)cn3)ccc2O[C@@H](C)CCCCO[C@@H]1CN(C)C(=O)NC1CCCCC1,i,i,?,i
COc1ccc(S(=O)(=O)Nc2ccc3c(c2)CC(=O)N([C@H](C)CO)C[C@H](C)[C@H](CN(C)Cc2ccncc2)O3)cc1,i,i,i,i
CC(=O)O[C@H]1CC[C@@]2(C)[C@@H](CC[C@H]3[C@@H]4CC[C@H](C(C)O)[C@@]4(C)CC(=O)[C@@H]32)C1 (stereo not given in full),i,i,37,i
CN(C)C(=O)[C@@]1(Cc2ccccc2)N=C(c2ccc(OCCCO)cc2)O[C@H]1c1ccccc1,i,nt,nt,nt
CCOC(=O)c1oc2ccc(S(=O)(=O)n3nc(-c4ccc(C)cc4)cc3N)cc2c1C,i,nt,89.7,i
CO[C@H]1CN(C)C(=O)c2ccc(NC(=O)C3CC3)cc2OC[C@@H](C)N(C(=O)c2ccncc2)C[C@@H]1C,i,i,i,i
CNC(=O)C[C@@H]1CC[C@H]2[C@H](COc3ccc(NC(=O)Nc4ccccc4)cc3C(=O)N2C)O1,i,i,?,i
CCNC(=O)C[C@H]1CC[C@H]2[C@@H](COc3ccc(NC(=O)c4cccc(C#N)c4)cc3C(=O)N2C)O1,nt,nt,nt,i
C[C@H](CO)N1C[C@H](C)[C@H](CN(C)Cc2cccc(C(=O)O)c2)Oc2cc(C3=CCCC3)ccc2S1(=O)=O,i,i,44,i
C[C@@H]1CN([C@@H](C)CO)C(=O)c2cccc(NS(C)(=O)=O)c2O[C@H]1CN(C)CC1CCCCC1,i,102.8!,i,i
COc1cccc(-c2ccc3c(c2)[C@H]2[C@H](CCN2S(=O)(=O)c2ccccc2C)[C@@H](CO)N3)c1,i,i,i,i
CC(C)COC(=O)N(C)C[C@H]1OCc2cnnn2CCCC(=O)N([C@@H](C)CO)C[C@@H]1C,i,i,i,i
C[C@@H]1CN([C@@H](C)CO)C(=O)c2cc(NC(=O)Nc3cccc4ccccc34)ccc2O[C@@H](C)CCCCO[C@@H]1CN(C)S(=O)(=O)c1cccs1,i,i,i,i
COc1cccc(C(=O)NCC(=O)N2CCC(C)CC2)c1,i,99,nt,nt
Cc1cccc(C)c1NC(=O)c1nc(S(=O)(=O)Cc2ccccc2)ncc1Cl,i,134.7,i,i
C[C@@H]1CN([C@H](C)CO)C(=O)c2cc(NS(=O)(=O)c3cn(C)cn3)ccc2O[C@H]1CN(C)Cc1ccccc1,i,i,21,i
COC(=O)CCCC(=O)N1CCOCCN(C(=O)CCCC(=O)OC)CCOCC1,i,110.4,nt,nt
CCN1[C@@H]2Cn3c(ccc(-c4ccncc4)c3=O)[C@H]1[C@@H](C(=O)Nc1ccccc1)[C@@H]2CO,i,i,i,i
CCCCCn1c(=O)[nH]c2cc(C(=O)N3CCN(C(=O)OCC)CC3)ccc2c1=O,i,i,i,i
Cc1ccccc1S(=O)(=O)N1[C@H](CO)[C@@H](c2ccc(-c3ccc(F)cc3)cc2)[C@@H]1C#N,i,i,i,i
SMILES,Cneo AK release,C2C12 statin,DENV2 CPE rescue,XiGFP reactiv
O=c1[nH]c(=O)n2c(c1-c1ccccc1)OC(CBr)C2 (stereo not given),i,i,75.0,i
O=C(Cc1ccccc1)N[C@H]1CC[C@H](CC(=O)N2CCCCC2)O[C@@H]1CO,i,i,i,i
CC(=O)Nc1ccc2c(c1)C(=O)N(C)[C@H]1CC[C@H](CC(=O)Nc3cccc(C(C)C)c3)O[C@@H]1CO2,i,i,108,i
COc1ccc(S(=O)(=O)N2CCCCCC2)cc1C(=O)N(C)CCOc1ccc(Cl)cc1,i,i,i,i
C[C@@H]1CCCCO[C@@H](CN(C)Cc2ccncc2)[C@H](C)CN([C@@H](C)CO)C(=O)c2cc(NS(=O)(=O)c3ccc(Cl)cc3)ccc2O1,i,i,60.1,i
CCC(=O)N1[C@H](CO)[C@@H](c2ccccc2)C12CN(Cc1nccs1)C2,nt,nt,73.1,i
CC(=O)Nc1cccc(-c2cc(NC=O)c3ncc(-c4ccc(C(C)=O)cc4)n3c2)c1,i,i,34.0,i
COc1ccc(NC(=O)Nc2ccc3c(c2)C(=O)N([C@@H](C)CO)C[C@@H](C)[C@H](CN(C)Cc2ccccc2)OCCCC[C@@H](C)O3)cc1,i,nt,i,i
COCCNC(=O)C1CCCN(C(=O)c2cc(C)nn2C(C)(C)C)CC1 (stereo not given),i,i,21,i
Cc1c(C(=O)N2CCc3ccccc3C2)oc2ccc(S(=O)(=O)N3CCCCCC3)cc12,nt,nt,i,i
O=C(Cn1cnc2c(nnn2Cc2ccc(F)cc2)c1=O)NC1CCCC1,i,141,nt,nt
C[C@H]1CN([C@@H](C)CO)C(=O)c2cccc(NC(=O)c3nc4ccccc4s3)c2O[C@H]1CN(C)Cc1ccc(Oc2ccccc2)cc1,i,i,i,i
C[C@H](CO)N1C[C@H](C)[C@@H](CN(C)CC2CC2)Oc2c(NC(=O)Nc3ccc(F)cc3)cccc2C1=O,i,i,i,i
Cc1cccc(Cn2c(N3CCCCC3C)nc3c2c(=O)[nH]c(=O)n3C)c1 (stereo not given),i,119.6,?,i
COCC(=O)N1CC2(C1)[C@@H](c1ccc(-c3ccc(F)cc3)cc1)[C@H](CO)N2C(=O)C1CC1,nt,nt,i,i
C[C@H](CO)N1C[C@H](C)[C@H](CN(C)S(=O)(=O)c2cccs2)OCCCC[C@H](C)Oc2ccc(NC(=O)Nc3ccc(F)cc3)cc2C1=O,i,?,i,i
O=C(CCN1CCOCC1)N/N=C/c1cc([N+](=O)[O-])ccc1OC(F)F,i,i,22,i
C[C@H]1CN([C@@H](C)CO)C(=O)c2cc(-c3cccnc3)cnc2O[C@H]1CN(C)C,i,i,73.0,i
C[C@@H]1CN([C@@H](C)CO)C(=O)c2ccccc2-c2ccccc2CO[C@@H]1CN(C)S(=O)(=O)CC(F)(F)F,i,i,i,i
CN1C(=O)c2cc(NC(=O)C3CCCC3)ccc2OC[C@H]2O[C@H](CC(=O)NCC3CC3)CC[C@H]21,i,i,i,i
CC(C)CN(CC(C)C)c1nn[nH]n1,i,114,?,i
CCCc1cc(=O)[nH]c(SCC(=O)Nc2ccccc2C#N)n1,i,98.2,nt,nt
Cc1noc(C)c1S(=O)(=O)Nc1ccc2c(c1)C(=O)N([C@@H](C)CO)C[C@H](C)[C@@H](CN(C)Cc1ccc3c(c1)OCO3)OCCCC[C@@H](C)O2,101.2,nt,i,i
COc1ccc(S(=O)(=O)N(C)C[C@@H]2Oc3c(NC(=O)C4CCCCC4)cccc3C(=O)N([C@H](C)CO)C[C@@H]2C)cc1,i,i,20,i
O=C(C[C@H]1CC[C@@H]2[C@H](COC[C@H](O)CN2C(=O)Nc2ccccc2)O1)NCCc1ccncc1,i,i,?,i
C[C@H](CO)N1C[C@H](C)[C@H](CN(C)Cc2ccncc2)Oc2cc(Br)ccc2S1(=O)=O,i,i,i,i
